Reference: ChEMBL document CHEMBL3352265, “Potentially bioactive organotin(IV) compounds: synthesis, characterization, in vitro bioactivities and interaction with SS-DNA” (Eur J Med Chem, 2014)
≈ marks a conversion by molar mass, not a printed value.

Tests used:
[1] = system: Escherichia coli; experiment: Antibacterial activity against Escherichia coli ATCC 15224 at 40 mg/mL after 24 hrs by disc diffusion method; assay type: functional; settings: ATCC 15224, 24 h, read-out: DIZ
Method in brief: (§1)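 Disc diffusion. Strains grown in nutrient broth at 37 °C for 24 h. 1% culture (about 10^6 CFU/mL) mixed into nutrient agar at 45 °C and poured. 4 mm paper discs received compound at 40 mg/mL stock in DMSO; final concentrations tested were […]. DMSO served as negative control, roxithromycin and cefixime as positive controls. Triplicate plates incubated at 37 °C for 24 h. Complete-inhibition zone diameter (mm) recorded as the mean of 3.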

[2] = system: Staphylococcus aureus; experiment: Antibacterial activity against Staphylococcus aureus ATCC 6538 at 40 mg/mL after 24 hrs by disc diffusion method; assay type: functional; settings: ATCC 6538, 24 h, read-out: DIZ; method in brief: as §1
[3] = system: Klebsiella aerogenes; experiment: Antibacterial activity against Enterobacter aerogenes ATCC 13048 at 40 mg/mL after 24 hrs by disc diffusion method; assay type: functional; settings: ATCC 13048, 24 h, read-out: DIZ; method in brief: as §1
[4] = system: Salmonella typhimurium; experiment: Antibacterial activity against Salmonella typhimurium ATCC 14028 at 40 mg/mL after 24 hrs by disc diffusion method; assay type: functional, Salmonella enterica subsp. enterica serovar Typhimurium; settings: Salmonella enterica, ATCC 14028, 24 h; read-out: DIZ; method in brief: as §1
[5] = system: Bordetella bronchiseptica; experiment: Antibacterial activity against Bordetella bronchiseptica ATCC 4617 at 40 mg/mL after 24 hrs by disc diffusion method; assay type: functional; settings: ATCC 4617, 24 h, read-out: DIZ; method in brief: as §1
[6] = system: Bacillus spizizenii; experiment: Antibacterial activity against Bacillus subtilis ATCC 6633 at 40 mg/mL after 24 hrs by disc diffusion method; assay type: functional; settings: ATCC 6633, 24 h, read-out: DIZ; method in brief: as §1
[7] = system: Artemia salina; experiment: Cytotoxicity in brine shrimp assessed as mortality after 24 hrs; assay type: functional; settings: read-out: LD50 (the source's name)
[8] = system: Aspergillus niger; experiment: Antifungal activity against Aspergillus niger FCBP 0198 at 40 mg/mL after 7 days by disc diffusion method; assay type: functional; settings: FCBP 0198, 168 h, read-out: DIZ
Method in brief: (§2)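 Disc diffusion on SDA. Fungi cultured at 28 °C for 24 h. 4 mm discs received compound at 40 mg/mL stock in DMSO. DMSO served as negative control, terbinafine as positive control. Plates incubated at 28 °C for 7 days. Growth diameter (mm) measured and inhibition calculated against the negative control. MIC taken as the lowest concentration with no growth.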

[9] = system: Aspergillus fumigatus; experiment: Antifungal activity against Aspergillus fumigatus FCBP 66 at 40 mg/mL after 7 days by disc diffusion method; assay type: functional; settings: FCBP 66, 168 h, read-out: DIZ; method in brief: as §2
[10] = system: Aspergillus flavus; experiment: Antifungal activity against Aspergillus flavus FCBP 0064 at 40 mg/mL after 7 days by disc diffusion method; assay type: functional; settings: FCBP 0064, 168 h, read-out: DIZ; method in brief: as §2
[11] = system: Mucor; experiment: Antifungal activity against Mucor FCBP 0400 at 40 mg/mL after 7 days by disc diffusion method; assay type: functional; settings: FCBP 0400, 168 h, read-out: DIZ; method in brief: as §2
[12] = system: Agrobacterium tumefaciens; experiment: Antitumor activity against Agrobacterium tumefaciens -induced tumor at 1000 ug/ml after 21 days by potato disc bioassay technique; assay type: functional
Method in brief: (§3)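 Potato disc assay with 48 h culture of A. tumefaciens At-10. Inoculum contained compound at […]. Red-skinned potatoes sterilized in 0.1% HgCl2; 8 mm × 4 mm discs placed ten per 1.5% agar plate, […] each. Incubated at 28 °C in the dark for 21 days, in triplicate. Discs stained with Lugol's and tumors counted. Percent inhibition calculated against the negative control.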

[13] = system: Agrobacterium tumefaciens; experiment: Antitumor activity against Agrobacterium tumefaciens -induced tumor at 100 ug/ml after 21 days by potato disc bioassay technique; assay type: functional; method in brief: as §3
[14] = system: Agrobacterium tumefaciens; experiment: Antitumor activity against Agrobacterium tumefaciens -induced tumor at 10 ug/ml after 21 days by potato disc bioassay technique; assay type: functional; method in brief: as §3

Row | Compound | zone of inhibition at 40000 µg/mL [1] [mm] | zone of inhibition at 40000 µg/mL [2] [mm] | zone of inhibition at 40000 µg/mL [3] [mm] | zone of inhibition at 40000 µg/mL [4] [mm] | zone of inhibition at 40000 µg/mL [5] [mm] | zone of inhibition at 40000 µg/mL [6] [mm] | also measured
1 | C=CC1=C(C(=O)O)N2C(=O)[C@@H](NC(=O)/C(=N\OCC(=O)O)c3csc(N)n3)[C@H]2SC1 [CEFIXIME] | 24 | 26 | 10 | 26 | 13 | 25 | 
2 | COc1cccc2c1C(=O)c1c(O)c3c(c(O)c1C2=O)C[C@@](O)(C(=O)CO)C[C@@H]3O[C@H]1C[C@H](N)[C@H](O)[C@H](C)O1 [DOXORUBICIN] |  |  |  |  |  |  | LC50 [7]: 0.434 µg/mL (≈ 0.798 µM)
3 | CC[C@H]1OC(=O)[C@H](C)[C@@H](O[C@H]2C[C@@](C)(OC)[C@@H](O)[C@H](C)O2)[C@H](C)[C@@H](O[C@@H]2O[C@H](C)C[C@H](N(C)C)[C@H]2O)[C@](C)(O)C[C@@H](C)/C(=N\OCOCCOC)[C@H](C)[C@@H](O)[C@]1(C)O [ROXITHROMYCIN] | 14 | 14 | 12 | 16 | 19 | 10 | 
4 | CN(C/C=C/C#CC(C)(C)C)Cc1cccc2ccccc12 [TERBINAFINE] |  |  |  |  |  |  | zone of inhibition at 40000 µg/mL [8]: 35 mm; zone of inhibition at 40000 µg/mL [9]: 35 mm; zone of inhibition at 40000 µg/mL [10]: 35 mm; zone of inhibition at 40000 µg/mL [11]: 32 mm
5 | CC[C@]1(O)C[C@H]2CN(CCc3c([nH]c4ccccc34)[C@@](C(=O)OC)(c3cc4c(cc3OC)N(C=O)[C@H]3[C@@](O)(C(=O)OC)[C@H](OC(C)=O)[C@]5(CC)C=CCN6CC[C@]43[C@@H]65)C2)C1 [VINCRISTINE] |  |  |  |  |  |  | Activity [12]: 100%; Activity [13]: 100%; Activity [14]: 100%
